The record followed here is ChEMBL document CHEMBL1140435, “Synthesis and evaluation of cyclic secondary amine substituted phenyl and benzyl nitrofuranyl amides as novel antituberculosis agents” (J Med Chem, 2005).

Converted amounts (≈) assume the structure as drawn.

In series [1] the test system is Mycobacterium tuberculosis. Briefly: Activity against Mycobacterium tuberculosis H37Rv. The class given is functional.
Series [2] relates to Mus musculus. Kind of series: Maximum concentration in female C57BL/6 mice administered with 300 mg/kg, po. As to conditions: in vivo. Set-up: dose 300 mg/kg, route oral. Format: ADME, organism-based. Put shortly: (§1)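 8–10 week old female C57BL/6 mice given one oral gavage dose, generally 300 mg/kg, below the maximum tolerated dose; HCl salts where possible. Tail-vein bleeds were taken from 3 mice at 20 min, 2, 4 and 8 h, and the serum was collected. Tmax and half-life were read off the concentration–time curve.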

A short description of series [3]: Oral bioavailability in female C57BL/6 mice administered with 300 mg/kg, po. Format: ADME, organism-based. As to conditions: C57BL/6, mouse, in vivo. The procedure, abridged: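 Graded Low (BF 1–20), Medium (21–80) or High (>80). Serum was serially diluted with naive mouse serum and added to H37Rv at 10^4 CFU/well, then incubated at 35 °C. Wells scored positive if OD600 was <50% of the untreated control.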

Series [4] has as its system Mycobacterium tuberculosis. Kind of series: Viable number of Mycobacterium tuberculosis colonies in lungs of infected mice after 9 days of administration of 300 mg/kg. Format: functional, Lung. Put shortly: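 GKO mice infected by low-dose aerosol delivering ~50 bacilli to the lungs. Treatment began 18 days post-infection: 9 daily doses at 300 mg/kg. At day 27 post-infection, lung homogenates were serially diluted onto 7H11 agar and incubated at 37 °C in ambient air for 4 weeks. Result given as Log10 CFU ± SEM and Log10 reduction versus untreated controls.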

Series [5] in a line: Tmax in female C57BL/6 mice administered with 300 mg/kg, po. Format: ADME, organism-based. Set-up: dose 300 mg/kg, route oral. As to conditions: C57BL/6, mouse, in vivo. The procedure, abridged: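 8–10 week old female C57BL/6 mice given one oral gavage dose, generally 300 mg/kg, below the maximum tolerated dose; HCl salts where possible. Tail-vein bleeds were taken from 3 mice at 20 min, 2, 4 and 8 h, and the serum was collected. […] Tmax and half-life were read off the concentration–time curve.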

A short description of series [6]: Half life in female C57BL/6 mice administered with 300 mg/kg, po. To be noted: C57BL/6, mouse, in vivo. Set-up: dose 300 mg/kg, route oral. The class given is ADME, organism-based. The procedure, abridged: as §1

For `O=C(Nc1cccc(N2CCN(Cc3ccccc3)CC2)c1)c1ccc([N+](=O)[O-])o1`, the MIC50 in series [1] amounted to 12.5 µg/mL (≈ 30.8 µM).

Compound `CN1CCN(c2ccc(CNC(=O)c3ccc([N+](=O)[O-])o3)cc2)CC1` displayed an MIC50 in series [1] of 0.2 µg/mL (≈ 0.581 µM).

The compound `O=C(NCc1ccc(N2CCOCC2)cc1)c1ccc([N+](=O)[O-])o1` gave a Cmax in series [2] of 3000 ng/mL. Further, in series [3], the bioavailability stood at 21%. The same compound displayed an MIC50 in series [1] of 0.2 µg/mL (≈ 0.604 µM).

With `O=C(Nc1cccc(N2CCC(Cc3ccccc3)CC2)c1)c1ccc([N+](=O)[O-])o1`, the MIC50 in series [1] was found to be 12.5 µg/mL (≈ 30.8 µM).

In series [1], `O=C(NCc1ccc(N2CCN(Cc3ccccc3)CC2)cc1)c1ccc([N+](=O)[O-])o1` came in with an MIC50 of 0.0125 µg/mL (≈ 0.0297 µM). The Log10 cfu in series [4] is 7.92.

On to `O=C(NCc1cccc(N2CCN(Cc3ccccc3)CC2)c1)c1ccc([N+](=O)[O-])o1`, for which, in series [1], the MIC50 is 0.1 µg/mL (≈ 0.238 µM).

In the case of `CN1CCN(c2cccc(NC(=O)c3ccc([N+](=O)[O-])o3)c2)CC1`, the MIC50 in series [1] stood at 12.5 µg/mL (≈ 37.8 µM).

Regarding `CN(C)c1ccc(CNC(=O)c2ccc([N+](=O)[O-])o2)cc1`, the MIC50 in series [1] was 0.1 µg/mL (≈ 0.346 µM). Besides, the Log10 cfu in series [4] was 7.46.

Consider `O=C(Nc1ccc(N2CCC(Cc3ccccc3)CC2)cc1)c1ccc([N+](=O)[O-])o1`, for which the MIC50 in series [1] worked out at 3.13 µg/mL (≈ 7.72 µM).

On to `CN1CCN(c2cccc(CNC(=O)c3ccc([N+](=O)[O-])o3)c2)CC1`, for which the MIC50 in series [1] was 3.12 µg/mL (≈ 9.07 µM).

In series [1], `CN1CCN(c2ccc(NC(=O)c3ccc([N+](=O)[O-])o3)cc2)CC1` gave an MIC50 of 12.5 µg/mL (≈ 37.8 µM).

The compound `O=C(Nc1ccc(N2CCN(c3ccccn3)CC2)cc1)c1ccc([N+](=O)[O-])o1` had an MIC50 in series [1] of 0.4 µg/mL (≈ 1.02 µM).

With `O=C(Nc1ccc(N2CCN(Cc3ccccc3)CC2)cc1)c1ccc([N+](=O)[O-])o1`, in series [1], the MIC50 amounted to 0.8 µg/mL (≈ 1.97 µM).

In series [1], `O=C(NCc1ccc(N2CCC(Cc3ccccc3)CC2)c(F)c1)c1ccc([N+](=O)[O-])o1` returned an MIC50 of 0.2 µg/mL (≈ 0.457 µM).

`O=C(NCc1ccc(N2CCSCC2)cc1)c1ccc([N+](=O)[O-])o1` registered a Cmax in series [2] of 820 ng/mL. Besides, the bioavailability in series [3] was found to be 1%. Moreover, the MIC50 in series [1] was found to be 0.1 µg/mL (≈ 0.288 µM). For the same compound, the Log10 cfu in series [4] amounted to 7.53.

For the compound `CN1CCN(/N=C\c2ccc(CNC(=O)c3ccc([N+](=O)[O-])o3)cc2)CC1`, in series [1], the MIC50 came out at 0.4 µg/mL (≈ 1.08 µM).

Take `O=C(NCc1ccc(N2CCS(=O)(=O)CC2)cc1)c1ccc([N+](=O)[O-])o1`: the MIC50 in series [1] was 12.2 µg/mL (≈ 32.3 µM).

`O=C(NCc1ccc(N2CC[S+]([O-])CC2)cc1)c1ccc([N+](=O)[O-])o1`: in series [1], the MIC50 was determined as 3.13 µg/mL (≈ 8.61 µM).

On to `O=C(NCc1ccc(N2CCSCC2)c(F)c1)c1ccc([N+](=O)[O-])o1`, for which the MIC50 in series [1] was 0.8 µg/mL (≈ 2.19 µM).

As to `CN1CCN(c2ccc(CNC(=O)c3ccc([N+](=O)[O-])o3)cc2F)CC1`, in series [1], the MIC50 was 0.8 µg/mL (≈ 2.21 µM).

Regarding `O=C(Nc1cccc(N2CCN(c3ccccn3)CC2)c1)c1ccc([N+](=O)[O-])o1`, the MIC50 in series [1] stood at 3.13 µg/mL (≈ 7.96 µM).

With `O=C(NCc1ccc(N2CCC(Cc3ccccc3)CC2)cc1)c1ccc([N+](=O)[O-])o1`, the MIC50 in series [1] stood at 0.8 µg/mL (≈ 1.91 µM).

For the compound `O=C(Nc1cccc(N2CCOCC2)c1)c1ccc([N+](=O)[O-])o1`, in series [1], the MIC50 was 3.13 µg/mL (≈ 9.86 µM).

`O=C(Nc1ccc(N2CCOCC2)cc1)c1ccc([N+](=O)[O-])o1` returned an MIC50 in series [1] of 3.13 µg/mL (≈ 9.86 µM).

`O=C(NCc1cccc(N2CCC(Cc3ccccc3)CC2)c1)c1ccc([N+](=O)[O-])o1` registered an MIC50 in series [1] of 1.56 µg/mL (≈ 3.72 µM).

As to `O=C(NCc1ccc(N2CCN(CC3CC3)CC2)cc1)c1ccc([N+](=O)[O-])o1`, in series [1], the MIC50 worked out at 0.05 µg/mL (≈ 0.13 µM).

Regarding `O=C(NCc1ccc(N2CCN(Cc3ccccc3)CC2)c(F)c1)c1ccc([N+](=O)[O-])o1`, the Cmax in series [2] came out at 1640 ng/mL. The compound also came in with a bioavailability in series [3] of 21%. The compound further yielded an MIC50 in series [1] of 0.025 µg/mL (≈ 0.057 µM). The Log10 cfu in series [4] amounted to 7.65.

`O=C(NCc1ccc(N2CCOCC2)c(F)c1)c1ccc([N+](=O)[O-])o1`: the MIC50 in series [1] was 0.4 µg/mL (≈ 1.15 µM).

Regarding `Cl.O=C(NCc1cccc(N2CCN(Cc3ccccc3)CC2)c1)c1ccc([N+](=O)[O-])o1`, the highest level in series [2] (Cmax) was 1640 ng/mL. Moreover, the time of peak concentration (Tmax) in series [5] was determined as 30 min. Besides, the bioavailability in series [3] came out at 21%. The same compound showed a half-life in series [6] of 78 min.

On to `CN1CCN(c2ccc(CNC(=O)c3ccc([N+](=O)[O-])o3)cc2F)CC1.Cl`, for which the time of peak concentration (Tmax) in series [5] was 30 min.

Regarding `CN(C)c1ccc(CNC(=O)c2ccc([N+](=O)[O-])o2)cc1.Cl`, the Tmax in series [5] is 30 min.

As to `Cl.O=C(NCc1ccc(N2CCN(Cc3ccccc3)CC2)cc1)c1ccc([N+](=O)[O-])o1`, in series [2], the peak concentration (Cmax) turned out to be 2240 ng/mL. Besides, the time to peak (Tmax) in series [5] stood at 30 min. In series [3], this compound came in with a bioavailability of more than 80%. This compound had a half-life in series [6] of 66 min.

Take `Cl.O=C(NCc1ccc(N2CCN(CC3CC3)CC2)cc1)c1ccc([N+](=O)[O-])o1`: the Tmax in series [5] amounted to 30 min.

The compound `NNC(=O)c1ccncc1` [ISONIAZID] came in with a Cmax in series [2] of more than 38400 ng/mL. In series [3], this compound yielded a bioavailability of more than 80%. In series [4], the Log10 cfu was 3.88.
